Results: ChEMBL document CHEMBL4706681, “New 2-Pyrazoline and Hydrazone Derivatives as Potent and Selective Monoamine Oxidase A Inhibitors” (J Med Chem, 2021)
Active and inactive are the calls of the source. The calls are words filed in the database; no cut-off is given here.

Assays:
[1] = biological target: T1, Amine oxidase [flavin-containing] A (Homo sapiens, UniProt P21397); assay: Inhibition of recombinant human MAO-A expressed in baculovirus infected BTI insect cells using p-tyramine as substrate incubated for 30 mins by Amplex red reagent based fluorescence analysis
T1 sequence (P21397 whole entry): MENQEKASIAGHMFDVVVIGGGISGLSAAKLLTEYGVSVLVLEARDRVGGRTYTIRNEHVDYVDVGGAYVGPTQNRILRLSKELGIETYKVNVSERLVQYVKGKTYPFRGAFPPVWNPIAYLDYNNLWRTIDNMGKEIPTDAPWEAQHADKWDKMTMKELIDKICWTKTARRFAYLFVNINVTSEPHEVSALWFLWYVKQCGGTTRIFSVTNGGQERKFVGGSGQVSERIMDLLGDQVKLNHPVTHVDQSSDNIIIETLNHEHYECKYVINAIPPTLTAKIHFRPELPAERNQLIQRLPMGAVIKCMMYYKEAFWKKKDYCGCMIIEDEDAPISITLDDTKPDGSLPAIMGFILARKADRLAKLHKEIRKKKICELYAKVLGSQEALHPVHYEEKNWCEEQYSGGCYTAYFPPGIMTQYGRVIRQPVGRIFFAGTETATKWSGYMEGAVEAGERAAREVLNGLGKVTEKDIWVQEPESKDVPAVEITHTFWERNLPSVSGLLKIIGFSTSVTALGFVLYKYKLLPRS

[2] = biological target: T2, Amine oxidase [flavin-containing] B (Homo sapiens, UniProt P27338); assay: Inhibition of recombinant human MAO-B expressed in baculovirus infected BTI insect cells using p-tyramine as substrate incubated for 30 mins by Amplex red reagent based fluorescence analysis; assay type: cell-based
T2 sequence (P27338 whole entry): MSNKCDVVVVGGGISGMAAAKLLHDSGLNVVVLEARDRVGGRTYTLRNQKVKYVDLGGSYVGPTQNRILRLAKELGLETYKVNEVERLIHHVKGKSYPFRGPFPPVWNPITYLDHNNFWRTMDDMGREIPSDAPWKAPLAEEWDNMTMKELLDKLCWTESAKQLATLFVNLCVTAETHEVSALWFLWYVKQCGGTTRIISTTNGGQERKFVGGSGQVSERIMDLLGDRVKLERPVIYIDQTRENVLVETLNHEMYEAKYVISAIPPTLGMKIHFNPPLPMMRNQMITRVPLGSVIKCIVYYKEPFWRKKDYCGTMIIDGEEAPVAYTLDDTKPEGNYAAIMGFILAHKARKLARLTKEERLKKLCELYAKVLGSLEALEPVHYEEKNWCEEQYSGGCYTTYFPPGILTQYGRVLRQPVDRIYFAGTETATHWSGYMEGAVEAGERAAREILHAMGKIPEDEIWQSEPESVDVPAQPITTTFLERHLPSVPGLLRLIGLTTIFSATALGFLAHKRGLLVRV

[3] = Selectivity index, ratio of Ki for inhibition of recombinant human MAO-A to Ki for inhibition of recombinant human MAO-B using p-tyramine as substrate
[4] = biological target: T1, Amine oxidase [flavin-containing] A; assay: Reversible inhibition of human MAO-A assessed as residual enzyme activity at 4 fold IC50 incubated for 15 mins and measured 24 hrs post dialysis by dialysis method relative to control; details: 24.25 h, time 1455 min
In short: (§1)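 Dialysed (MWCO 12 000) at 4 °C for 24 h against 100 mM potassium phosphate pH 7.4, 5% sucrose, buffer changed twice. Dialysed and undialysed mixtures assayed together; residual activity from triplicates.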

[5] = biological target: T1, Amine oxidase [flavin-containing] A; assay: Reversible inhibition of human MAO-A assessed as residual enzyme activity at 4 fold IC50 incubated for 15 mins and measured before dialysis by dialysis method relative to control; in short: as §1
[6] = biological target: T2, Amine oxidase [flavin-containing] B; assay: Reversible inhibition of human MAO-B assessed as residual enzyme activity at 4 fold IC50 incubated for 15 mins and measured before dialysis relative to control; in short: as §1
[7] = biological target: T2, Amine oxidase [flavin-containing] B; assay: Reversible inhibition of human MAO-B assessed as residual enzyme activity at 4 fold IC50 incubated for 15 mins and measured 24 hrs post dialysis relative to control; details: 24.25 h, time 1455 min; in short: as §1
[8] = Cytotoxicity against human HepG2 cells assessed as cell viability at 7.5 uM incubated for 2 hrs by MTT assay relative to control; assay type: cell-based; details: read-out: Activity
In short: (§2)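 HepG2 human hepatoma cells; viability read by MTT assay, with 0.1% DMSO as vehicle control. Viability given as % of control, mean ± SEM (n = 3); p < 0.05 taken as significant.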

[9] = Cytotoxicity against human HepG2 cells assessed as cell viability at 15 uM incubated for 2 hrs by MTT assay relative to control; assay type: cell-based; details: read-out: Activity; in short: as §2
[10] = Cytotoxicity against human HepG2 cells assessed as cell viability at 30 uM incubated for 2 hrs by MTT assay relative to control; assay type: cell-based; details: read-out: Activity; in short: as §2
[11] = Permeability of compound in PBS/EtOH buffer (70:30) at 25 ug/ml incubated for 16 hrs by UV plate reader based PAMPA-BBB
Mus musculus [12] = assay: Antidepressant-like activity in CD1 mouse assessed as reduction in immobility time at 30 mg/kg, po administered via gavage as single dose measured after 1 hr by Porsolt-forced swim test; assay type: functional, organism-based
Mus musculus [13] = assay: Antidepressant-like activity in CD1 mouse assessed as reduction in immobility time at 30 mg/kg, po administered via gavage for 7 days and measured 1 h post last dose by Porsolt-forced swim test; assay type: functional, organism-based; details: time 7.0 day
In short: (§3)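 Male albino CD-1 mice (20–25 g), 12 h light/dark, food and water ad libitum. Dosed by oral gavage once daily for 7 days in 200 μL 0.5% CMC; vehicle-only controls. […] Forced swim test run 1 h after the last dose. Immobility scored every 60 s over 6 min; n = 8–12.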

[14] = Ex vivo inhibition of MAOA in CD1 mouse brain homogenates assessed as MAOA level at 30 mg/kg, po administered as single acute dose via gavage and measured after 1 hr by monoamine oxidase assay (reference value: 0.40 +/- 0.012 nmol/min/mg); assay type: functional
[15] = Ex vivo inhibition of MAOA in CD1 mouse brain homogenates assessed as 5-HT levels at 30 mg/kg, po administered as single acute dose via gavage and measured after 1 hr by ELISA kit method (reference value: 0.80 +/- 0.006 ug/g); assay type: functional
[16] = Ex vivo inhibition of MAOA in CD1 mouse brain homogenates assessed as dopamine levels at 30 mg/kg, po administered as single acute dose via gavage and measured after 1 hr by ELISA kit method (reference value: 7.08 +/- 0.58 ug/g); assay type: functional
[17] = Ex vivo inhibition of MAOA in CD1 mouse brain homogenates assessed as assessed as inhibition of 5-HT deamination by measuring 5-HIAA metabolite levels at 30 mg/kg, po administered as single acute dose via gavage and measured after 1 hr by HPLC analysis (reference value: 0.28 +/- 0.011 ug/g); assay type: functional
[18] = Ex vivo inhibition of MAOA in CD1 mouse brain homogenates assessed as assessed as inhibition of dopamine deamination by measuring DOPAC metabolite levels at 30 mg/kg, po administered as single acute dose via gavage and measured after 1 hr by HPLC analysis (reference value: 1.22 +/- 0.2 ug/g); assay type: functional
[19] = Ex vivo inhibition of MAOA in CD1 mouse brain homogenates assessed as MAOA level at 30 mg/kg, po administered as subchronic dose via gavage for 7 days and measured 1 hr post last dose by monoamine oxidase assay (reference value: 0.40 +/- 0.005 nmol/min/mg); assay type: functional; details: time 7 day
[20] = Ex vivo inhibition of MAOA in CD1 mouse brain homogenates assessed as 5-HT levels at 30 mg/kg, po administered as subchronic dose via gavage for 7 days and measured 1 hr post last dose by ELISA kit method (reference value: 0.78 +/- 0.01 ug/g); assay type: functional; details: time 7 day
[21] = Ex vivo inhibition of MAOA in CD1 mouse brain homogenates assessed as inhibition of 5-HT deamination by measuring 5-HIAA metabolite levels by using at 30 mg/kg, po administered as subchronic dose via gavage for 7 days and measured 1 hr post last dose by HPLC analysis (reference value: 0.18 +/- 0.01 ug/g); assay type: functional; details: time 7 day
[22] = Effect on locomotor activity in CD1 mouse assessed as total distance traveled at 30 mg/kg, po administered via gavage for 7 days by open field test; assay type: ADME, organism-based; details: in vivo, 168 h, time 7 day
In short: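 Each mouse placed in the centre of a 50 × 50 × 30 cm black box and video-tracked; total distance travelled over 5 min; n = 8–10.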

Mus musculus [23] = assay: Antidepressant-like activity in CD1 mouse assessed as maximum efficacy at 20 mg/kg, po administered as subchronic dose gavage for 7 days and measured 1 h post last dose by Porsolt-forced swim test; assay type: functional, organism-based; details: time 7.0 day; in short: as §3
[24] = biological target: T1, Amine oxidase [flavin-containing] A; assay: Irreversible inhibition of human MAO-A assessed as residual enzyme activity at 4 fold IC50 incubated for 15 mins and measured before dialysis relative to control
In short: (§4)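 Recombinant hMAO-A (1 U/mL) was preincubated with inhibitor for 15 min at 37 °C in 0.05 M potassium phosphate, pH 7.4, with 5% sucrose and 1% DMSO. It was then dialyzed at 4 °C against 100 mM potassium phosphate, pH 7.4, 5% sucrose (12 000 MWCO), with buffer replaced twice over 24 h. Dialyzed and undialyzed mixtures were assayed together for MAO-A activity, in triplicate; residual activity is given as mean ± SEM.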

[25] = biological target: T1, Amine oxidase [flavin-containing] A; assay: Irreversible inhibition of human MAO-A assessed as residual enzyme activity at 4 fold IC50 incubated for 15 mins and measured 24 hrs post dialysis relative to control; details: 24.25 h, time 1455 min; in short: as §4

| Compound | Ki [1] | Ki [2] | Ratio Ki [3] | Activity [4] | Activity [5] | Activity [6] | Activity [7] | viability at 2 h, 7.5 µM [8] | viability at 2 h, 15 µM [9] | viability at 2 h, 30 µM [10] | Papp at 16 h, 25 ug/ml [11] | Activity (Mus musculus [12]) | Activity (Mus musculus [13]) | Activity [14] | Activity [15] | Activity [16] | Activity [17] | Activity [18] | Activity [19] | Activity [22] | also measured |
| --- | --- | --- | --- | --- | --- | --- | --- | --- | --- | --- | --- | --- | --- | --- | --- | --- | --- | --- | --- | --- | --- |
| COc1ccc(C2=NN(C(=O)Cn3c(=O)oc4ccccc43)C(c3ccccc3Cl)C2)cc1 (centres undefined) | 0.001 µM | 1.25 µM | 8 10^-4No_unit | 90.16% | 18.11% | 78.2% | 91.5% | 91.2% | 90% | 85% | 11 ×10⁻⁶ cm/s | Active | Active | 0.25 nmol/min/mg | 0.98 µg/g | 7.1 µg/g | 0.35 µg/g | 1.24 µg/g | 0.24 nmol/min/mg | Non-Toxic | Activity [20]: 1.19 µg/g; Activity [21]: 0.31 µg/g |
| COc1cccc(C2CC(c3ccccc3)=NN2C(=O)Cn2c(=O)oc3ccccc32)c1 (centres undefined) | 0.008 µM | 8.25 µM | 0.00097 | 91.74% | 24.55% | 85% | 92.25% | 96.2% | 88.3% | 77.3% | 8.9 ×10⁻⁶ cm/s | inactive | Active | 0.31 nmol/min/mg | 0.88 µg/g | 7.08 µg/g | 0.32 µg/g | 1.23 µg/g | 0.29 nmol/min/mg | Non-Toxic | Activity [20]: 1.01 µg/g; Activity [21]: 0.24 µg/g |
| COc1ccc(C(/C=C/c2cccc(OC)c2OC)=N/NC(=O)Cn2c(=O)oc3ccc(Cl)cc32)cc1 | 0.01 µM | 1850 µM | – | 93.57% | 20.16% | 82.37% | 95.21% | 118% | 99.1% | 88.5% | – | Active | Active | – | – | – | – | – | – | Non-Toxic | Activity (Mus musculus [23]): inactive |
| C#CCN(C)[C@H](C)Cc1ccccc1 [SELEGILINE] | – | – | – | – | – | – | – | 90% | 87.2% | 84% | – | – | – | – | – | – | – | – | – | – | Activity [24]: 89.96%; Activity [25]: 90.01% |
| COc1ccc(C2CC(c3ccccc3)=NN2C(=O)Cn2c(=O)oc3ccccc32)cc1OC (centres undefined) | 0.009 µM | 20 µM | 4.55 10^-5No_unit | 94% | 23.11% | 78.9% | 94.8% | 90.4% | 88.2% | 85.3% | 9.44 ×10⁻⁶ cm/s | inactive | Active | 0.28 nmol/min/mg | 0.91 µg/g | 7.08 µg/g | 0.32 µg/g | 1.23 µg/g | 0.27 nmol/min/mg | Non-Toxic | Activity [20]: 1.04 µg/g; Activity [21]: 0.24 µg/g |
